Screening results from PubChem BioAssay.
MIN6 prolif-1: inducers of MIN6 beta-cell proliferation, primary screen, ATP luminescence, uHTS. MIN6 cells proliferation, ATPlite luminescence, 48 h; cells starved in 0.2% serum; 100% = growth in 10% serum. proliferation, % at 10 µM. 0.29% of 330,000 active;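 active means compounds whose signal lies at least 3.5 SD above the mean of all wells on their plate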;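 further: 0% = DMSO-treated cells in low-serum medium and 100% = 10% serum control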
CRFBP-R2 agonist: agonists of CRF-BP/CRF-R2 complex, primary screen, cell-based, HEK293, calcium dye fluorescence, uHTS. CRF-binding protein / CRF receptor 2 complex (human). calcium dye fluorescence (FLIPR); percent of saturating CRF peptide response. activation, % at 13.2 µM. 0.46% of 350,000 active. AID 588473, 2011;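 active means activation of at least 50%, plus an integration ratio under a set limit after plate pattern correction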;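 further: plate controls were neutral control wells without compound for no effect and CRF at EC100 for full effect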
H9c2 protect: cardioprotection against H2O2-induced cell death, primary screen, uHTS, H9c2 cells, ATPLite luminescence | 0.63% of 360,000 active | H9c2 cardiomyocytes, H2O2 injury protection, 2 h | protection from H2O2 cell death, % at 20 µM | AID 588492, 2011;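 active means compounds giving at least 50% protection of heart cells from peroxide-induced death in the single-dose screen, raw or plate-pattern-corrected value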;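 further: 0% = DMSO wells with peroxide and 100% = DMSO wells without peroxide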
CRFBP-R2 block: antagonists of CRF-BP/CRF-R2 complex, primary screen, cell-based, HEK293, calcium dye fluorescence, uHTS; CRF-induced calcium fluorescence; inhibition, % at 11.8 µM; 0.59% of 350,000 active; AID 588475, 2011;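 active means inhibition of the ligand-induced calcium signal above about 50% at the single tested concentration, limit read from the data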
hiPSC survival: enhancers of single-cell hiPSC survival, primary screen, ATPlite luminescence; survival enhancement, % at 20 µM; 100% = ROCK inhibitor wells, 0% = DMSO; AID 602274, 2012; 0.044% of 360,000 active; in the data active means survival enhancement above about 18%;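 further: cells exposed to compounds for 16 hours before the ATP read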
UCH37 inh: inhibitors of human UCH37 deubiquitinase, primary screen, biochemical, Ub-AMC cleavage, fluorescence; purified proteasome/UCH37; inhibition, % (no concentration beside the values); AID 588478, 2011; 0.33% of 330,000 active; Ubiquitin carboxyl-terminal hydrolase isozyme L5 (Homo sapiens), Q9Y5K5;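 active means mean inhibition over replicate wells above about 20%, limit read from the data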;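 further: 0% = compound-free wells with enzyme and 100% = wells lacking proteasome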
Target sequence (Q9Y5K5 whole entry, looked up): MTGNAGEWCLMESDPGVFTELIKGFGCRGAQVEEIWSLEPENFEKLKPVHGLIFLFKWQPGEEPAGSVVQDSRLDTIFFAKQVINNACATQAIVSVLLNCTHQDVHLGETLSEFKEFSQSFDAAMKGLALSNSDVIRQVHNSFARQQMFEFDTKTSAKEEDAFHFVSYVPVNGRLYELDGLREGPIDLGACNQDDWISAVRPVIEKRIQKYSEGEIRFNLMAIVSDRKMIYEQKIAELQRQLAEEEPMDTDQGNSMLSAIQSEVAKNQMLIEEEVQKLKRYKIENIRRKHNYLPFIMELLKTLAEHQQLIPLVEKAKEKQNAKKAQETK
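Assay system: Proteasome-bound UCH37. Buffer or medium: pH 7.4 Tris-HCl (50 mM) with ovalbumin, ATP-MgCl2, DTT. Incubation: 30 min preincubation with enzyme, 25 min cleavage at room temperature. Measured by: fluorescence, ex 355 nm, em 460 nm. Read-out basis: percent inhibition. Control set: wells without proteasome as full block, compound-free enzyme plus substrate as uninhibited.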
MIN6 prolif-2: inducers of beta-cell proliferation in MIN6, confirmation, MIN6 cells, mouse; shares compounds with MIN6 prolif-1; ATPlite luminescence, 48 h; cells kept in 0.2% serum; scaled between 0.2% and 10% serum; proliferation increase, % at 50 µM; 920 tested, under 10 active; AID 463095, 2010;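 active means proliferation increase above 40% at any of the four tested concentrations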
Starred values were filed as active, the others as inactive; . = no result shown. Most compounds without a hit are left out; they make up all but 2.1% or so of the library.

SMILES	MIN6 prolif-1	CRFBP-R2 agonist	H9c2 protect	CRFBP-R2 block	hiPSC survival	UCH37 inh	MIN6 prolif-2
OCCC1CN(Cc2ccccc2O)CCN1CCc1ccccc1 (stereo not drawn)	7.9*	7.3	9.4	-2.5	-2.3	.	-3.2
O=C(c1cccc([N+](=O)[O-])c1)N1CCCC(C(=O)N2CCc3ccccc3C2)C1 (stereo not drawn)	6.0*	-0.1	-0.9	-3.7	-0.5	2.3	-0.5
COc1ccc(NC(=S)N(Cc2ccc(C(=O)O)cc2)Cc2ccc(OC)c(OC)c2)cc1	9.2*	-2.6	-4.0	21.0	-1.1	.	0.2
CC1CCN(N=Nc2nc3c([nH]2)c(=O)n(C)c(=O)n3C)CC1	.	-3.3	-2.2	0.1	-1.3	16.8	.
CCc1ccc(O)c(CNCCNCc2cc(CC)ccc2O)c1	-8.4	0.3	18.9	-3.9	-4.2	0.7	.
CC(C)c1ccc(NC(=O)CCNS(=O)(=O)c2cccc3nsnc23)cc1	4.6*	2.9	-8.2	-13.6	-1.8	3.5	-5.3
CCOc1ncccc1C(=O)OC(C)C(=O)Nc1ccc(Cl)cn1 (stereo not drawn)	13.5*	5.1	-0.5	-1.2	0.0	.	-0.7
COc1cc(-c2nnc(SCC(=O)c3ccc(C)cc3)o2)cc(OC)c1OC	-3.8	-0.3	13.9	3.5	-0.7	1.3	.
C=CCNc1nc(-c2ccccc2)c(C(=O)OCC)cc1C#N	5.3*	4.3	-10.4	12.8	0.9	-13.4	-6.3
O=C(O)CC1S/C(=N/N=C/C=C/c2ccccc2[N+](=O)[O-])NC1=O (stereo not drawn)	-2.7	-0.2	-6.0	14.8	-2.1	.	.
COCCNC(=O)c1ccc(C)cc1C	7.9*	5.4	4.1	-29.8	2.9	1.3	0.6
CCOC(=O)c1[nH]c2ccc(OC)cc2c1NC(=O)C(C)N1CCSCC1 (stereo not drawn)	.	.	.	.	.	-43.5	.
C=CCN1C(=O)C(=Nn2cnnc2)c2ccccc21	.	.	.	.	.	-0.3	.
O=C(CNC(=O)c1ccc(S(=O)(=O)N2CCCC2)cc1)NN=Cc1ccco1	.	.	.	.	.	-0.4	.
Oc1ccccc1OCc1nc2ccccc2s1	1.3	-2.0	-3.0	10.1	-1.0	5.1	.
CC1=C(C(=O)Nc2ccccc2)C(c2ccncc2)C(C#N)=C(SCC(=O)NC2CC2)N1 (stereo not drawn)	8.3*	1.4	-3.4	1.3	0.7	1.0	2.5
Cc1ccc(NC(=O)c2ccc(C)c(S(=O)(=O)N3CCOCC3)c2)nc1	12.9*	-1.5	4.5	9.1	1.3	.	-3.4
CC1CCN(C2=C(NS(=O)(=O)c3ccccc3)C(=O)c3ccccc3C2=O)CC1	-2.6	-2.4	-1.8	-23.2	-0.1	3.3	.
CC(C)CN(C(=O)c1cc(Cl)nc2ccccc12)C1CCS(=O)(=O)C1 (stereo not drawn)	0.7	2.5	3.3	-8.7	-0.4	-0.7	.
CCN(CC)c1nc(C#N)nc(N(CC)CC)n1	-2.3	-1.2	-4.0	23.9	0.7	5.2	.
CCCCNC(=O)Nc1nnc(C(C)(C)C)s1	5.1*	-0.6	1.5	-1.9	-0.5	4.7	0.8
Cc1ccc(NC(=O)CN(C)C(=O)CNC(=O)c2cccs2)cc1	11.8*	-0.3	-5.0	-14.5	1.6	.	-3.1
Cn1c(=N)n(CC(=O)O)c2ccccc21	5.8*	-1.5	-2.7	-1.3	-2.6	0.9	-0.1
CC1CN(Cc2ccccc2)c2ccccc2NC1=S (stereo not drawn)	0.0*	1.6	-5.9	-33.1	2.6	1.5	-6.3
CC(C)c1ccc(S(=O)(=O)N2CCN(CC(O)CN3CCOCC3)CC2)cc1 (stereo not drawn)	1.2	-0.2	-5.9	-9.6	0.4	0.1	.
CCOC(=O)C1CCN(C(=O)CC(NS(=O)(=O)c2ccc(OC)cc2)C(C)C)CC1 (stereo not drawn)	6.2*	-0.2	2.4	4.8	2.6	0.8	2.4
Cc1ccccc1N=Nc1c(N)n[nH]c1N	7.2*	0.3	4.4	0.4	-0.3	11.3	-3.9
Cc1ccc(O)c(C(=O)c2cc(C#N)c(=O)n(-c3c(C)n(C)n(-c4ccccc4)c3=O)c2)c1	0.0	48.3	9.5	-17.5	-1.6	7.5	.
